A1 apoptosis 2: blocks A1, raising caspase activity. MEF A1-2A-BIM cells, caspase-Glo luminescence, 3 h; percent of clofoctol response, DMSO zero. caspase activation, % (no concentration beside the values). 24,000 tested, under 10 active; in the data active = caspase activation above about 5.9%
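System: mouse embryonic fibroblasts co-expressing A1 and BIM (A1-2A-BIM), primed for A1 dependence; amount: 2500 cells/well; doses: 50 nL pinned compound; schedule: cells settled overnight, compound exposure 3 h at 37 °C, 5% CO2; detection: Caspase-Glo 3/7 luminescence, 1 h at room temperature; read-out: Caspase-3/7 activation, seen as rise in luminescence signal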
T cruzi intra: intracellular Trypanosoma cruzi inhibition. 22,000 tested, 4.9% active. intracellular Trypanosoma cruzi in host cells, plate reader. AID 651903. activity score (inhibition), % at 5.01 µM; in the data active = activity score above about 55%;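 also: parasites and compound incubated about four days before reading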
INS-1E rescue: preserves ATP levels in cytokine-treated INS-1E cells; INS-1E cytokine-induced death, ATP luminescence, 48 h; normalised: neutral wells 0, positive control 100; protection from cytokine-induced ATP loss, % at 10 µM; 20,000 tested, 0.1% active; AID 488910;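 active = mean replicate protection from cytokine-induced ATP loss at least 50% and at least 75% of replicates each reaching 50%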
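Material: INS-1E rat cells; Quantity: 8000 cells/well; Buffer or medium: phenol-red-free RPMI with 5% fetal bovine serum; Probe or stimulus: cytokine cocktail of IFN-γ, TNF-α and IL-1β; Compound dosing: single test concentration per compound, delivered by pin transfer; Incubation: 48 h co-treatment, 10 min post-lysis read; Signal: CellTiter-Glo luminescence.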
Each line names hits and unclear results; the compound was inactive in the other large screens. This is one part of a sample in which hits are shown more often than they occur.

C[C@H](CO)N1C[C@H](C)[C@H](CN(C)C(=O)Nc2cccc3ccccc23)Oc2ncc(-c3cccc(C(F)(F)F)c3)cc2C1=O	T cruzi intra 62 (no result: A1 apoptosis 2, INS-1E rescue)
C[C@@H]1CN([C@H](C)CO)C(=O)c2cc(NS(=O)(=O)c3cccs3)ccc2O[C@H]1CN(C)Cc1ccc(C(=O)Nc2ccccc2N)cc1	none (no result: T cruzi intra, INS-1E rescue)
O=C(CCCCCC(=O)Nc1ccccc1O)N/N=C/c1ccc(O)cc1O	none
O=C(N/N=C/c1cc(I)cc(I)c1O)c1ccccn1	T cruzi intra 91
Cc1ccc(S(=O)(=O)N(C)C[C@H]2Oc3c(NC(=O)c4nc5ccccc5s4)cccc3C(=O)N([C@@H](C)CO)C[C@H]2C)cc1	none
COc1ccc([Si](C)(C)[C@H]2[C@H](CCO)O[C@@]3(C(=O)N(Cc4cccc(N5CCC5=O)c4)c4ccccc43)[C@@H]2C)cc1	none (no result: T cruzi intra, INS-1E rescue)
CC(C)(C)OC(=O)NC/C=N/NC(=O)CCCCCCC(=O)Nc1ccccc1O	none
C[C@@H]1CN([C@H](C)CO)C(=O)c2cccc(NC(=O)Nc3cccc4ccccc34)c2O[C@@H]1CN(C)C(=O)Nc1ccc(C(F)(F)F)cc1	T cruzi intra 64.8
C[C@@H]1CN([C@@H](C)CO)C(=O)c2cccc(NC(=O)c3nc4ccccc4s3)c2O[C@H]1CN(C)Cc1ccc(-c2ccccc2)cc1	T cruzi intra 71 (no result: A1 apoptosis 2)
C[C@H]1CN([C@@H](C)CO)C(=O)c2cc(NC(=O)Nc3ccc(C(F)(F)F)cc3)ccc2O[C@H]1CN(C)Cc1ccc(-c2ccccc2)cc1	T cruzi intra 58 (no result: A1 apoptosis 2)
C[C@@H]1CN([C@@H](C)CO)C(=O)c2cc(N(C)C)ccc2O[C@@H]1CN(C)Cc1ccc(Cl)c(Cl)c1	T cruzi intra 64 (no result: A1 apoptosis 2)
C[C@H](CO)N1C[C@H](C)[C@@H](CN(C)Cc2ccc(C(=O)O)cc2)Oc2c(NC(=O)Nc3ccc(C(F)(F)F)cc3)cccc2C1=O	none
C[C@H](CO)N1C[C@H](C)[C@H](CN(C)Cc2ccc(Cl)c(Cl)c2)Oc2c(NC(=O)Nc3ccc(F)cc3)cccc2C1=O	none (no result: A1 apoptosis 2)
CC(C)(C)NC(=O)C(OC(=O)c1ccccc1)c1cccs1 (centres undefined)	none (no result: T cruzi intra, INS-1E rescue)
CC(C)(C)/C=N/NC(=O)CCCCCCC(=O)Nc1ccccc1O	none
C[C@@H]1CN([C@H](C)CO)C(=O)c2cccc(NC(=O)C3CCCCC3)c2O[C@H]1CN(C)Cc1ccc(Cl)c(Cl)c1	T cruzi intra 59.6
COc1ccc(COC[C@@]23Oc4ccccc4[C@@H](NC(=O)N2C)[C@H]3COC(=O)c2ccccc2)cc1	none (no result: T cruzi intra, INS-1E rescue)
C[C@H]1CN([C@@H](C)CO)C(=O)c2cccc(NC(=O)c3nc4ccccc4s3)c2O[C@@H]1CN(C)Cc1ccc(C(F)(F)F)cc1	T cruzi intra 63.6 (no result: A1 apoptosis 2)
C[C@H]1CN([C@@H](C)CO)C(=O)c2cc(NC(=O)Nc3ccc(C(F)(F)F)cc3)ccc2O[C@@H]1CN(C)S(=O)(=O)c1ccc(F)cc1	none
C=CCN1Cc2ccccc2[C@H]2OC(c3ccc(OCCCO)cc3)=N[C@@]2(Cc2ccccc2)C1=O	none (no result: T cruzi intra, INS-1E rescue)
C[C@H](CO)N1C[C@H](C)[C@H](CN(C)Cc2ccc(Cl)c(Cl)c2)Oc2c(NC(=O)C3CCCCC3)cccc2C1=O	none (no result: A1 apoptosis 2)
O=C(O)CCCCCCC(=O)N/N=C/c1cn(S(=O)(=O)c2ccccc2)c2ccccc12	none (no result: A1 apoptosis 2)
C[C@H]1CN([C@@H](C)CO)C(=O)c2cccc(NC(=O)Nc3cccc4ccccc34)c2O[C@@H]1CN(C)C(=O)Nc1ccc(F)cc1	none
C[C@@H]1CCCCO[C@@H](CN(C)CC2CCCCC2)[C@H](C)CN([C@H](C)CO)C(=O)c2cc(NC(=O)Nc3ccc(C(F)(F)F)cc3)ccc2O1	A1 apoptosis 2 8.3 (no result: T cruzi intra, INS-1E rescue)
COc1cccc(S(=O)(=O)N(C)C[C@@H]2Oc3ncc(C#Cc4ccc(OC)c(OC)c4)cc3C(=O)N([C@H](C)CO)C[C@@H]2C)c1	none
C[C@H]1CN([C@@H](C)CO)C(=O)c2cccc(NS(C)(=O)=O)c2O[C@H]1CN(C)Cc1ccccc1	none
C[C@@H]1CN([C@H](C)CO)C(=O)c2cccc(NC(=O)c3cnccn3)c2O[C@H]1CN(C)Cc1ccc(C(=O)Nc2ccccc2N)cc1	none (no result: A1 apoptosis 2)
COC(=O)CCCCCCC(=O)N/N=C/c1ccc(OCC(N)=O)cc1	none
C[C@H](CO)N1C[C@H](C)[C@H](CN(C)Cc2ccccc2)OCCCC[C@H](C)Oc2ccc(NS(=O)(=O)c3ccccc3)cc2C1=O	none (no result: T cruzi intra, INS-1E rescue)
C[C@H]1CN([C@@H](C)CO)C(=O)c2cc(NC(=O)Nc3ccc(F)cc3)ccc2O[C@H]1CN(C)Cc1ccc(-c2ccccc2)cc1	T cruzi intra 65 (no result: A1 apoptosis 2)
C[C@H](CO)N1C[C@H](C)[C@H](CN(C)Cc2ccc(-c3ccccc3)cc2)Oc2ccc(NC(=O)Nc3ccc(C(F)(F)F)cc3)cc2C1=O	none (no result: INS-1E rescue)
C[C@@H]1CN([C@@H](C)CO)C(=O)c2cccc(NC(=O)CCCCCC(=O)Nc3ccccc3N)c2O[C@H]1CN(C)Cc1ccc(Cl)c(Cl)c1	T cruzi intra 80 (no result: A1 apoptosis 2)
C[C@H](CO)N1C[C@H](C)[C@@H](CN(C)Cc2ccc(Oc3ccccc3)cc2)Oc2c(NC(=O)c3cnccn3)cccc2C1=O	T cruzi intra inconclusive (no result: A1 apoptosis 2)
C[C@@H]1CCCCO[C@@H](CN(C)Cc2ccccc2)[C@@H](C)CN([C@H](C)CO)C(=O)c2cc(NC(=O)Nc3cccc4ccccc34)ccc2O1	T cruzi intra 56.6
C[C@@H]1CN([C@H](C)CO)C(=O)c2cccc(NC(=O)Nc3ccc4c(c3)OCO4)c2O[C@H]1CN(C)Cc1ccc(Oc2ccccc2)cc1	none
C[C@H](CO)N1C[C@H](C)[C@@H](CN(C)Cc2ccncc2)Oc2c(NC(=O)CCCCCC(=O)Nc3ccccc3N)cccc2C1=O	none
C[C@@H]1CN([C@@H](C)CO)C(=O)c2cccc(NC(=O)c3nc4ccccc4s3)c2O[C@H]1CN(C)Cc1ccc(C(=O)Nc2ccccc2N)cc1	T cruzi intra 70 (no result: A1 apoptosis 2)
C[C@@H]1CN([C@@H](C)CO)C(=O)c2cc(NC(=O)Cc3ccccc3)ccc2O[C@@H]1CN(C)Cc1ccc(C(F)(F)F)cc1	none (no result: INS-1E rescue)
C[C@@H]1CN([C@H](C)CO)C(=O)c2cc(NC(=O)Cc3cn(C)c4ccccc34)ccc2O[C@@H]1CN(C)S(=O)(=O)c1ccc(F)cc1	none
O=C(NO)c1ccc(C(=O)N/N=C/c2cccc(Oc3ccccc3)c2)cc1	none
CC(C)NC(=O)N(C)C[C@H]1OCCCC[C@H](C)Oc2ccc(NC(=O)Nc3cccc4ccccc34)cc2C(=O)N([C@H](C)CO)C[C@H]1C	none (no result: T cruzi intra, INS-1E rescue)
C[C@@H]1CN([C@H](C)CO)C(=O)c2cccc(NC(=O)Nc3ccccc3)c2O[C@H]1CN(C)C(=O)Nc1ccc(C(F)(F)F)cc1	none
O=C(CCCCC(=O)N/N=C/c1ccc(C(=O)O)cc1)NO	none
C[C@H](CO)N1C[C@H](C)[C@@H](CN(C)Cc2ccc(Oc3ccccc3)cc2)Oc2c(NC(=O)c3nc4ccccc4s3)cccc2C1=O	T cruzi intra 66 (no result: A1 apoptosis 2)
C[C@@H]1CN([C@H](C)CO)C(=O)c2cccc(NC(=O)CCCCCC(=O)Nc3ccccc3N)c2O[C@@H]1CN(C)Cc1ccc(-c2ccccc2)cc1	T cruzi intra inconclusive
C[C@@H]1CN([C@@H](C)CO)C(=O)c2cc(NC(=O)Nc3ccc(C(F)(F)F)cc3)ccc2O[C@@H]1CN(C)Cc1ccc(-c2ccccc2)cc1	T cruzi intra 64.0 (no result: A1 apoptosis 2)
